Drawing on ChEMBL document CHEMBL1932971, “Synthesis of uriedo and thiouriedo derivatives of peptide conjugated heterocycles - A new class of promising antimicrobials” (2012), this text covers MIC and zone of inhibition for 4 compounds.

≈ marks a conversion by molar mass, not a printed value. Numbered stars: 1 amine (or outer) side, 2 acyl side, 3 side chain; on linkers, the order of the positions; unused ones are H or OH. Peptide text beside a SMILES is read from it. * marks the point of attachment. Piperazinyl(4-(2,3-Cl2Ph)) = Clc1cccc(N2CCN(*)CC2)c1Cl; NH(4-Cl-phenyl) = Clc1ccc(N*)cc1; X1 = Fc1ccc2c(C3CCN(*)CC3)noc2c1; NH(2-F-phenyl) = Fc1ccccc1N*; CO = O=C([*:1])[*:2]

Format in all cases: functional
The subject of assay [1] is Aspergillus flavus. Briefly: Antifungal activity against Aspergillus flavus after 72 hrs by microdilution method. (Broth dilution looks for growth in wells or tubes with falling amounts of substance.)
Assay [2] has as its system Aspergillus niger. Briefly: Antifungal activity against Aspergillus niger after 72 hrs by microdilution method.
In assay [3] the test system is Staphylococcus aureus. Briefly: Antibacterial activity against coagulase-positive Staphylococcus aureus at 30 ug/ml after 24 hrs by agar well diffusion method. Conditions: read-out: DIZ. The procedure, abridged:
(§1)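 Agar well diffusion. Inocula were grown in nutrient broth at 37 °C for 24 h, then subcultured in nutrient broth at room temperature. Compounds were made as a 1 mg/mL DMSO stock and diluted to 30 µg/mL final. Nutrient agar plates were spread-inoculated and 6 mm wells each got 0.1 mL. Controls were amoxicillin (reference) and DMSO (negative). Incubation was 24 h at 37 °C. Inhibition zone was measured in mm as the mean of three determinations.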
Background: A growth-free zone around the sample is the usual read-out of agar diffusion tests.

Assay [4] deals with Xanthomonas oryzae. Briefly: Antibacterial activity against Xanthomonas oryzae at 30 ug/ml after 24 hrs by agar well diffusion method. As to conditions: read-out: DIZ.
For assay [5], the system named is Xanthomonas oryzae. The assay can be described thus: Antibacterial activity against Xanthomonas oryzae after 24 hrs by microdilution method.
The test system of assay [6] is Aspergillus niger. Briefly: Antifungal activity against Aspergillus niger at 30 ug/ml after 72 hrs by agar well diffusion method. As to conditions: read-out: DIZ. The method, boiled down: (§2)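 Fungal well diffusion. Inocula were subcultured in nutrient broth for one day, then spread on solidified medium. Compounds were made as a 1 mg/mL DMSO stock and diluted to 30 µg/mL final. Each 6 mm well got 0.1 mL. Controls were bavistin (reference) and DMSO (negative). Plates stood for 3 days at room temperature. Inhibition zone was measured in mm as the mean of three determinations.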

Assay [7] deals with Klebsiella pneumoniae. Briefly: Antibacterial activity against Klebsiella pneumoniae after 24 hrs by microdilution method.
The subject of assay [8] is Fusarium oxysporum. The assay can be described thus: Antifungal activity against Fusarium oxysporum after 72 hrs by microdilution method.
Assay [9] concerns Aspergillus flavus. Briefly: Antifungal activity against Aspergillus flavus at 30 ug/ml after 72 hrs by agar well diffusion method. As to conditions: read-out: DIZ. The method, boiled down:
as §2

In assay [10] the test system is Klebsiella pneumoniae. Briefly: Antibacterial activity against Klebsiella pneumoniae at 30 ug/ml after 24 hrs by agar well diffusion method. As to conditions: read-out: DIZ. The method, boiled down: as §1
Assay [11] relates to Escherichia coli. Briefly: Antibacterial activity against Escherichia coli after 24 hrs by microdilution method.
The subject of assay [12] is Staphylococcus aureus. Briefly: Antibacterial activity against coagulase-positive Staphylococcus aureus after 24 hrs by microdilution method.
Assay [13] relates to Fusarium oxysporum. The assay can be described thus: Antifungal activity against Fusarium oxysporum at 30 ug/ml after 72 hrs by agar well diffusion method. Conditions: read-out: DIZ. The method, boiled down:
as §2

The test system of assay [14] is Escherichia coli. Briefly: Antibacterial activity against Escherichia coli at 30 ug/ml after 24 hrs by agar well diffusion method. As to conditions: read-out: DIZ. The procedure, abridged:
as §1

Usually MIC stands for the least concentration at which growth counts as inhibited. Low readings indicate greater potency, high ones weaker potency. For `CC[C@H](C)[C@H](NC(=O)CNC(=O)CNC(=O)Nc1ccccc1F)C(=O)N1CCC[C@H]1C(=O)N1CCN(c2cccc(Cl)c2Cl)CC1` ({NH(2-F-phenyl)-CO}-GGIP-{Piperazinyl(4-(2,3-Cl2Ph))}), the minimum inhibitory concentration (MIC) against Aspergillus flavus [1] is 14 µg/mL (≈ 20.2 µM); with Aspergillus niger [2] it was 11 µg/mL (≈ 15.9 µM); against Xanthomonas oryzae [5], 10 µg/mL (≈ 14.4 µM); against Klebsiella pneumoniae [7], 10 µg/mL (≈ 14.4 µM); against Fusarium oxysporum [8] it was 15 µg/mL (≈ 21.7 µM); against Escherichia coli [11] it was 13 µg/mL (≈ 18.8 µM). Also, the MIC against Staphylococcus aureus [12] is 12 µg/mL (≈ 17.3 µM). Besides, the zone of inhibition at 30 µg/mL with Staphylococcus aureus [3] is 24 mm; in the assay on Xanthomonas oryzae [4], 26 mm; with Aspergillus niger [6], 32 mm; with Aspergillus flavus [9], 28 mm; in the assay with Klebsiella pneumoniae [10], 23 mm; in the assay on Fusarium oxysporum [13] it was 30 mm. Besides, the zone of inhibition at 30 µg/mL in the assay with Escherichia coli [14] was found to be 29 mm.

With `CC(C)[C@H](NC(=O)CNC(=O)Nc1ccccc1F)C(=O)NCC(=O)N[C@H](C(=O)N1CCC[C@H]1C(=O)N1CCC(c2noc3cc(F)ccc23)CC1)C(C)C` ({NH(2-F-phenyl)-CO}-GVGVP-X1), the minimum inhibitory concentration (MIC) against Aspergillus flavus [1] came to 5.75 µg/mL (≈ 7.5 µM); with Aspergillus niger [2], 5 µg/mL (≈ 6.52 µM); in the assay with Xanthomonas oryzae [5] it was 6.75 µg/mL (≈ 8.8 µM); against Klebsiella pneumoniae [7], 5.25 µg/mL (≈ 6.85 µM); in the assay on Fusarium oxysporum [8], 7 µg/mL (≈ 9.13 µM); against Escherichia coli [11], 7.75 µg/mL (≈ 10.1 µM). For the same compound, the lowest concentration to inhibit growth in the assay on Staphylococcus aureus [12] (MIC) was 6.75 µg/mL (≈ 8.8 µM). For the same compound, the zone of inhibition at 30 µg/mL stood at 30 mm in the assay on Staphylococcus aureus [3]; 35 mm in the assay on Xanthomonas oryzae [4]; 36 mm in the assay on Aspergillus niger [6]; 32 mm with Aspergillus flavus [9]; 33 mm in the assay on Klebsiella pneumoniae [10]; 33 mm in the assay on Fusarium oxysporum [13]. The zone of inhibition at 30 µg/mL in the assay with Escherichia coli [14] amounted to 34 mm.

As for `CC(C)[C@H](NC(=O)CNC(=O)Nc1ccccc1F)C(=O)NCC(=O)N[C@H](C(=O)N1CCC[C@H]1C(=O)N1CCN(c2cccc(Cl)c2Cl)CC1)C(C)C` ({NH(2-F-phenyl)-CO}-GVGVP-{Piperazinyl(4-(2,3-Cl2Ph))}), the minimal inhibitory concentration (MIC) against Aspergillus flavus [1] came to 6.25 µg/mL (≈ 8.04 µM); in the assay on Aspergillus niger [2], 5.5 µg/mL (≈ 7.07 µM); against Xanthomonas oryzae [5], 7.25 µg/mL (≈ 9.32 µM); in the assay with Klebsiella pneumoniae [7], 6 µg/mL (≈ 7.71 µM); in the assay on Fusarium oxysporum [8], 7.5 µg/mL (≈ 9.64 µM); in the assay on Escherichia coli [11] it was 8.25 µg/mL (≈ 10.6 µM). Also, in the assay with Staphylococcus aureus [12], inhibition of growth (MIC) required 7.25 µg/mL (≈ 9.32 µM). Moreover, the zone of inhibition at 30 µg/mL in the assay on Staphylococcus aureus [3] amounted to 29 mm; with Xanthomonas oryzae [4] it was 34 mm; with Aspergillus niger [6] it was 35 mm; with Aspergillus flavus [9], 31 mm; in the assay on Klebsiella pneumoniae [10] it was 32 mm; in the assay on Fusarium oxysporum [13] it was 32 mm. Also, in the assay on Escherichia coli [14], the zone of inhibition at 30 µg/mL amounted to 33 mm.

On to `O=C(CNC(=O)Nc1ccc(Cl)cc1)N[C@@H](Cc1ccccc1)C(=O)NCC(=O)N[C@@H](Cc1ccccc1)C(=O)N1CCC[C@H]1C(=O)N1CCC(c2noc3cc(F)ccc23)CC1` ({NH(4-Cl-phenyl)-CO}-GFGFP-X1), for which the MIC was determined as 6.25 µg/mL (≈ 7.11 µM) in the assay with Aspergillus flavus [1]; 4.75 µg/mL (≈ 5.4 µM) against Aspergillus niger [2]; 6.5 µg/mL (≈ 7.39 µM) with Xanthomonas oryzae [5]; 4.75 µg/mL (≈ 5.4 µM) in the assay with Klebsiella pneumoniae [7]; 6 µg/mL (≈ 6.82 µM) against Fusarium oxysporum [8]; 6.25 µg/mL (≈ 7.11 µM) in the assay on Escherichia coli [11]. Further, the MIC in the assay on Staphylococcus aureus [12] amounted to 6 µg/mL (≈ 6.82 µM). Also, the zone of inhibition at 30 µg/mL is 31 mm in the assay with Staphylococcus aureus [3]; 35 mm with Xanthomonas oryzae [4]; 38 mm in the assay with Aspergillus niger [6]; 31 mm with Aspergillus flavus [9]; 33 mm in the assay on Klebsiella pneumoniae [10]; 35 mm with Fusarium oxysporum [13]. The zone of inhibition at 30 µg/mL in the assay with Escherichia coli [14] is 34 mm.
